Converted amounts (≈) assume the structure as drawn. *1 amine or outer side, *2 acyl side, *3 side chain or, on linkers, in order; H or OH if unused. Where a SMILES comes first, the peptide text is derived from it. Bridges are numbered along the chain shown (N, C = ends). Roman numbers before positions name the chains, in order. [ ]: non-standard residue; d: D form. Actinocin(1to9) = Cc1c2oc3c(C)ccc(C(=O)[*:2])c3nc-2c(C(=O)[*:1])c(N)c1=O; NMeV = CN[C@H](C(=O)O)C(C)C; Sar = CNCC(=O)O
What was measured:
[1] = test system: CCRF-CEM; assay: In vitro growth inhibition of CCRF-CEM (Human leukemic lymphoblastic) cell; format: functional; settings: read-out: ID50 (the source's name)
Method in brief: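 Human CCRF-CEM lymphoblastic leukemia cells were grown in continuous spinner (suspension) culture in log phase. Compounds were dissolved in Me2SO/saline, with under 1% Me2SO in the final medium. ID50 (ng/mL) is the concentration giving 50% growth inhibition at 48 h, averaged over three experiments.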

[2] = test system: B16; assay: compound was evaluated in vitro for growth inhibition of B16 (Murine melanoma cell line) cell; format: functional; settings: Mus musculus, read-out: ID50 (the source's name)
Method in brief: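 Murine B16 melanoma cells were grown as a monolayer culture in log-phase growth. Compounds were dissolved in Me2SO/saline, with under 1% Me2SO in the final growth medium. ID50 (ng/mL) is the concentration giving 50% growth inhibition after 48 h, averaged over three experiments.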

[3] = Compound was evaluated for the elevation in temperature (degrees Celsius) for thermal denaturation of DNA.
Method in brief: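 Calf-thymus DNA at 5.2 × 10^-5 M with drug at 2.5 × 10^-5 M in 0.01 M phosphate buffer (pH 7) with 10^-5 M EDTA. Thermal denaturation curves were recorded on a thermoprogrammed spectrophotometer with a quartz cell. ΔTm = Tm of DNA–drug complex minus Tm of DNA, with melting in the 67-85 °C range.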

[4] = Compound was evaluated for the elevation in temperature (degrees Centigrade) for thermal denaturation of DNA

| SMILES | IC50 [1] [µg/mL] | IC50 [2] [µg/mL] | Change in Tm [3] | Change in Tm [4] |
| --- | --- | --- | --- | --- |
| Cc1c2oc3c(C)c(OCC(C)N)cc(C(=O)NC4C(=O)N[C@H](C(C)C)C(=O)N5CCC[C@H]5C(=O)N(C)CC(=O)N(C)[C@@H](C(C)C)C(=O)O[C@H]4C)c3nc-2c(C(=O)NC2C(=O)N[C@H](C(C)C)C(=O)N3CCC[C@H]3C(=O)N(C)CC(=O)N(C)[C@@H](C(C)C)C(=O)O[C@H]2C)c(N)c1=O (some centres not stated) | 0.06 (≈ 0.0452 µM) | 0.055 (≈ 0.0414 µM) | 4.8 | – |
| Cc1c2oc3c(C)c(OCC4CN4)cc(C(=O)NC4C(=O)N[C@H](C(C)C)C(=O)N5CCC[C@H]5C(=O)N(C)CC(=O)N(C)[C@@H](C(C)C)C(=O)O[C@H]4C)c3nc-2c(C(=O)NC2C(=O)N[C@H](C(C)C)C(=O)N3CCC[C@H]3C(=O)N(C)CC(=O)N(C)[C@@H](C(C)C)C(=O)O[C@H]2C)c(N)c1=O (some centres not stated) | 0.076 (≈ 0.0573 µM) | 0.11 (≈ 0.0829 µM) | – | 2.8 |
| C=CCOc1cc(C(=O)NC2C(=O)N[C@H](C(C)C)C(=O)N3CCC[C@H]3C(=O)N(C)CC(=O)N(C)[C@@H](C(C)C)C(=O)O[C@H]2C)c2nc3c(C(=O)NC4C(=O)N[C@H](C(C)C)C(=O)N5CCC[C@H]5C(=O)N(C)CC(=O)N(C)[C@@H](C(C)C)C(=O)O[C@H]4C)c(N)c(=O)c(C)c-3oc2c1C (some centres not stated) | > 0.75 | > 1 | 6.8 | – |
| Cc1c2oc3c(C)ccc(C(=O)N[C@@H]4C(=O)N[C@H](C(C)C)C(=O)N5CCC[C@H]5C(=O)N(C)CC(=O)N(C)[C@@H](C(C)C)C(=O)O[C@@H]4C)c3nc-2c(C(=O)N[C@@H]2C(=O)N[C@H](C(C)C)C(=O)N3CCC[C@H]3C(=O)N(C)CC(=O)N(C)[C@@H](C(C)C)C(=O)O[C@@H]2C)c(N)c1=O [DACTINOMYCIN] (I: T[dV]P[Sar][NMeV] / II: T[dV]P[Sar][NMeV]; ester I:1-I:C, II:1-II:C; linker I:N-II:N via Actinocin(1to9)) | 0.013 (≈ 0.0104 µM) | 0.0033 (≈ 0.00263 µM) | 8 | – |
